One series concerns the target Cytochrome P450 3A4 (Homo sapiens, UniProt P08684). The series can be described thus: Inhibition of CYP3A4. The class given is ADME.
The target of a further series is Cytochrome P450 2C19 (Homo sapiens, UniProt P33261). As to the kind of experiment: Inhibition of CYP2C19. The class given is ADME.
In series [1] the target is T1, Serine/threonine-protein kinase B-raf (Homo sapiens, UniProt P15056, V600E). As to the kind of experiment: Inhibition of B-Raf V600E mutant.
T1 sequence (P15056 2-766 V600E limits assumed): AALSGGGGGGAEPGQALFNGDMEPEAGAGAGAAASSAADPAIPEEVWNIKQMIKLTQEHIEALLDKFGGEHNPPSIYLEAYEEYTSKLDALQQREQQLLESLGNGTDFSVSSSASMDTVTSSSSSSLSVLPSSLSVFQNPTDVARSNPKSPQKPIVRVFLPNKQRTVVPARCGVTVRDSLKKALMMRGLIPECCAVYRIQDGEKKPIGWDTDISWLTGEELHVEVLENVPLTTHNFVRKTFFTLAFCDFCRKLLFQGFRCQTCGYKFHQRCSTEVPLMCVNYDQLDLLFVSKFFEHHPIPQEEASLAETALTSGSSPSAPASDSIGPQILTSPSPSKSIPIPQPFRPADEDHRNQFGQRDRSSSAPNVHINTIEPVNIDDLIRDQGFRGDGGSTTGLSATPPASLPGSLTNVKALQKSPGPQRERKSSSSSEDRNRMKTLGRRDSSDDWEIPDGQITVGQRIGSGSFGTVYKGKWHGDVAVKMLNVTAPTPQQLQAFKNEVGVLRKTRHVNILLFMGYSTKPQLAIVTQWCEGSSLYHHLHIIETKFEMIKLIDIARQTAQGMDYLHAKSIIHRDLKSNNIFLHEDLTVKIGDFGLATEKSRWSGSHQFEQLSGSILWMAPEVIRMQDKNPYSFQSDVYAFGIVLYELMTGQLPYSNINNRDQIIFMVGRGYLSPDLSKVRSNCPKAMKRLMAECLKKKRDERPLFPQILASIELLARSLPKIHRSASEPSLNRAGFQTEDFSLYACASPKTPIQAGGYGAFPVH
The target of the next series is T2, Cytochrome P450 1A2 (Homo sapiens, UniProt P05177).
T2 sequence (P05177 whole entry): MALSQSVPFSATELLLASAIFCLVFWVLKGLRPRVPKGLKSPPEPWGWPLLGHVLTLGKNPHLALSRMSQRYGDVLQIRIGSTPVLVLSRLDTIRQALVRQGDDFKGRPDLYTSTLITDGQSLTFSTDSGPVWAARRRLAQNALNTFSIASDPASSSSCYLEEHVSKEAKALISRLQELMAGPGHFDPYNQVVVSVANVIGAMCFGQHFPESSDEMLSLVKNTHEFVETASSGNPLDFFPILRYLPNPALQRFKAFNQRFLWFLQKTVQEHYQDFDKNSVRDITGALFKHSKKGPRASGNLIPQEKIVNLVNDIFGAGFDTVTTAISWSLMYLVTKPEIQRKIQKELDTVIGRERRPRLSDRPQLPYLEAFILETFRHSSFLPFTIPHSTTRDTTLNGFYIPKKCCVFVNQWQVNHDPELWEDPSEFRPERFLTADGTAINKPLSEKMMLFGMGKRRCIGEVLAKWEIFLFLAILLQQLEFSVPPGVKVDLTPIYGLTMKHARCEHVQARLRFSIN
As to the kind of experiment: Inhibition of CYP1A2. The class given is ADME.

Series [2] deals with T1, Serine/threonine-protein kinase B-raf. The series can be described thus: Inhibition of B-Raf V600E mutant assessed as inhibition of phosphorylated ERK production by cell based assay. In short, it runs like this:
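Cell-based readout of phospho-ERK production. The IC50 is the average of three experiments.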

The nature of series [3]: Aqueous solubility of the compound at pH 6.5. The series is classed as physicochemical.
The nature of series [4]: Permeability of the compound across human Caco2 cells. The series is classed as ADME, cell-based. Conditions: caco-2, read-out: permeability. The method, boiled down: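 Caco-2 permeability is reported as a class: low (<2 × 10^-6 cm/s), medium (2–8 × 10^-6 cm/s), high (>8 × 10^-6 cm/s).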
A further series concerns Caco-2. As to the kind of experiment: Permeability ratio of the compound across human Caco2 cells. The class given is ADME, cell-based.

pIC50: −log10 of the molar value.

Cytochrome P450 3A4, sequence (P08684 whole entry): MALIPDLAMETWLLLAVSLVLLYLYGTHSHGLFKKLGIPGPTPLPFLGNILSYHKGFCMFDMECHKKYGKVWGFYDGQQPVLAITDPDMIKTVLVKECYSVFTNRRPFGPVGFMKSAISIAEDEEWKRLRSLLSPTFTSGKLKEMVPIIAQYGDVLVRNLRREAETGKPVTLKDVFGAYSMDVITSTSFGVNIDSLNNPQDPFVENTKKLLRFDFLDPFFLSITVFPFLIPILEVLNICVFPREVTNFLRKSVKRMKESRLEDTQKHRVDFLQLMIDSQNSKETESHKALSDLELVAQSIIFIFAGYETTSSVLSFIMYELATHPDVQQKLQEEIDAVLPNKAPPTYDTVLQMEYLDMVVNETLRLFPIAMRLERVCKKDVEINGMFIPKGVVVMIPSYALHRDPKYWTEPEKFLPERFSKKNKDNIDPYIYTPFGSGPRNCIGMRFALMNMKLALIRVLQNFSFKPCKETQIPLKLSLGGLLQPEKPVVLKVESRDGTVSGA
Cytochrome P450 2C19, sequence (P33261 whole entry): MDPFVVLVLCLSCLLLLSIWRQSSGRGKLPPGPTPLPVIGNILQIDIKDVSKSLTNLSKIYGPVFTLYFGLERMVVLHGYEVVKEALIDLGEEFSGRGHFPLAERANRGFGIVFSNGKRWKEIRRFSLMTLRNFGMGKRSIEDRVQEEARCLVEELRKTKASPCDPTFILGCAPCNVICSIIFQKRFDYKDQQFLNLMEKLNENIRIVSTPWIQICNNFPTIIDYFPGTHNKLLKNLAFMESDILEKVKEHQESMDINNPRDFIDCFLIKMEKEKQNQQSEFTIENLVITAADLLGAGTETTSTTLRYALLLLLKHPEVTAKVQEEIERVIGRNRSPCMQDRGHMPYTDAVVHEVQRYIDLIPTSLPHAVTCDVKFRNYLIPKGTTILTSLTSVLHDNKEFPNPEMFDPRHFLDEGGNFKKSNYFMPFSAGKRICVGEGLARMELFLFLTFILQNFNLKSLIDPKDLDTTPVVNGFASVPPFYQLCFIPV

On to `CCOC(=O)c1oc2cnccc2c1Nc1ccc2c(c1)CC/C2=N/O`, for which the pIC50 on Cytochrome P450 3A4 was 5.08; on Cytochrome P450 2C19 it was 5.93; in series [1], greater than 8.70; against Cytochrome P450 1A2 it was less than 4.60; in series [2], 7.52.
Molecule `NCc1ccc(Nc2c(-c3ccccc3)nc3cnccn23)cc1` showed a pIC50 in series [1] of 5.85.
Consider `Clc1ccc(Nc2c(-c3ccccc3)nc3cnccn23)cc1`, for which the negative logarithm of the IC50 (pIC50) was 6.24 in series [1] and 4.12 in series [2].
In series [1], `Cc1nc2cnccn2c1Nc1ccc(Cl)cc1` had a pIC50 of 5.92.
With `CCOC(=O)c1nc2cnccn2c1Nc1ccc2c(c1)CC/C2=N\O`, the pIC50 in series [1] was 7.80; in series [2], 5.51.
`O/N=C1/CCc2cc(Nc3c(-c4ccccc4)nc4cnccn34)ccc21`: the negative logarithm of the IC50 (pIC50) is 7.46 in series [1] and 4.72 in series [2].
Taken in the same sequence, the figures for `O/N=C1/CCc2cc(Nc3c(-c4cccnc4)nc4cnccn34)ccc21` were 7.33 and 4.80.
On to `O/N=C1/CCc2cc(Nc3c(-c4ccco4)nc4cnccn34)ccc21`, for which the figures for the pIC50 in series [1] and in series [2] were 8.40 and 5.85, respectively.
Turning to `CCOC(=O)c1sc2cnccc2c1Nc1ccc2c(c1)CC/C2=N/O`, the pIC50 was 7.30 against Cytochrome P450 3A4; 6.89 on Cytochrome P450 2C19; 8.52 in series [1]; 6.21 against Cytochrome P450 1A2; 6.55 in series [2].
On to `CN(C)C(=O)c1sc2cnccc2c1Nc1ccc2c(c1)CC/C2=N/O`, for which the pIC50 in series [1] was 7.40; in series [2], 5.24.
The corresponding values for `CN(C)CCNC(=O)c1sc2cnccc2c1Nc1ccc2c(c1)CC/C2=N/O` are 7.28 and 5.09.
In the case of `O/N=C1/CCc2cc(Nc3csc4cnccc34)ccc21`, the pIC50 is 7.49 in series [1] and 5.14 in series [2].
As to `O/N=C1/CCc2cc(Nc3c(-c4ccccc4)sc4cnccc34)ccc21`, the pIC50 in series [1] is 8.52; in series [2] it was 5.82.
For the molecule `O/N=C1/CCc2cc(Nc3c(-c4cccnc4)sc4cnccc34)ccc21`, the values for the pIC50 in series [1] and in series [2] were 8.52 and 6.77, respectively.
Taken in the same sequence, the figures for `CCCC(=O)c1sc2cnccc2c1Nc1ccc2c(c1)CC/C2=N/O` were greater than 8.70 and 6.85.
As to `CN(C)C(=O)c1oc2cnccc2c1Nc1ccc2c(c1)CC/C2=N\O`, the pIC50 was 8.30 in series [1] and 6.47 in series [2].
In turn, `CN(C)CCNC(=O)c1oc2cnccc2c1Nc1ccc2c(c1)CC/C2=N\O` registered a solubility in series [3] greater than 1000 µg/mL. Also, the Papp in series [4] is greater than 8 ×10⁻⁶ cm/s. Further, the pIC50 was 8.70 in series [1] and 7.40 in series [2]. In addition, the Ratio in the series on Caco-2 stood at 0.9.
On to `Cc1ccc(-c2oc3cnccc3c2Nc2ccc3c(c2)CC/C3=N\O)cc1`, for which the pIC50 in series [1] is 8.52; in series [2], 5.70.
Regarding `O/N=C1\CCc2cc(Nc3c(-c4ccccn4)oc4cnccc34)ccc21`, the pIC50 was greater than 8.70 in series [1] and 6.82 in series [2].
Regarding `O/N=C1/CCc2cc(Nc3c(-c4cccnc4)oc4cnccc34)ccc21`, the pIC50 in series [1] is greater than 8.70; in series [2], 6.02.
Taken in the same sequence, the figures for `Cc1cc(-c2oc3cnccc3c2Nc2ccc3c(c2)CC/C3=N\O)no1` were greater than 8.70 and 6.44.
Regarding `O/N=C1\CCc2cc(Nc3c(-c4ncccn4)oc4cnccc34)ccc21`, the Papp in series [4] is greater than 8 ×10⁻⁶ cm/s. Further, the pIC50 is 9.70 in series [1] and 8.30 in series [2]. Moreover, the Ratio with Caco-2 turned out to be 0.9.
For the molecule `Oc1cc(-c2nc(-c3ccccc3)[nH]c2-c2ccncc2)ccc1Cl`, the pIC50 in series [1] was 8.00.

These data come from ChEMBL document CHEMBL1667771, “The discovery of furo[2,3-c]pyridine-based indanone oximes as potent and selective B-Raf inhibitors” (Bioorg Med Chem Lett, 2011).
